Here are results for six compounds from ChEMBL document CHEMBL3734686, “Synthesis, Photophysical Properties, and Biological Evaluation of trans-Bisthioglycosylated Tetrakis(fluorophenyl)chlorin for Photodynamic Therapy” (J Med Chem, 2015).

The term pEC50 denotes the EC50 on a negative log10 scale, so that one unit is a factor of ten.

Structures are written as SMILES. pEC50: −log10 of the molar value.

Data set [1] in a line: Induction of reactive oxygen generation assessed as quantum yield of singlet oxygen generation in O2 saturated D2O containing 0.1% DMSO by spectrometry. It is filed as physicochemical. The method, boiled down:
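Photosensitizer in D2O with 0.1% DMSO, absorbance set to 0.4 at its excitation wavelength, oxygen-purged 1 min; singlet-oxygen luminescence recorded with NIR photomultiplier cooled to 193 K; TPPS as reference.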

Data set [2] in a line: Induction of reactive oxygen generation assessed as quantum yield of hydrogen peroxide generation in O2 saturated PBS containing 1% DMSO under photoirradiation by spectrometry relative to control hematoporphyrin. As to conditions: buffer. It is filed as physicochemical. The method, boiled down: (§1)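 Photosensitizer (1.00 µM) with HPF (2.00 µM) in PBS containing 1% DMSO, oxygenated 1 min, irradiated with 100-W halogen lamp through λ>500 nm cutoff filter at 37°C; hematoporphyrin as reference.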

Data set [3] is described as follows: Induction of reactive oxygen generation assessed as quantum yield of hydroxyl radical generation in O2 saturated PBS containing 1% DMSO under photoirradiation by spectrometry relative to control hematoporphyrin. It is filed as physicochemical. The settings on record: buffer. The method, boiled down:
as §1

Data set [4] deals with HeLa. Put plainly: Dark cytotoxicity against human HeLa cells at 0.5 uM assessed as cell survival preincubated for 24 hrs measured by WST-8 assay in absence of photoirradiation. It is filed as cell-based. The method, boiled down: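 HeLa cells were seeded at 5 × 10^3 per well in DMEM with 10% FCS and grown for 24 h at 37°C. They were then exposed for 24 h to 0.5 µM photosensitizer (1% DMSO final), washed, and not irradiated. Viability was read 24 h later by WST-8 absorbance at 450 nm and expressed as percent of untreated wells.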
(In general: Tetrazolium assays rely on reduction of a dye to a coloured formazan, in cell work by metabolically active cells.)

The test system of data set [5] is HeLa. Put plainly: Photocytotoxicity against human HeLa cells assessed as cell survival preincubated for 24 hrs followed by irradiation at 16 J/cm2 measured at 24 hrs by WST-8 assay. It is filed as functional, cell-based. The settings on record: light or radiation study. The method, boiled down: (§2)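 Cells (5 × 10^3/well) in DMEM with 10% FCS, 24 h at 37°C, 5% CO2; photosensitizer 1–50000 nM (1% DMSO final) for 24 h, washed, fresh medium. Irradiated with 100-W halogen lamp through λ>500 nm or λ>600 nm cutoff filter to 16 J·cm−2; WST-8 absorbance at 450 nm 24 h later, survival normalized to no-drug wells.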

Data set [6] relates to HeLa. Put plainly: Drug uptake in human HeLa cells at 0.1 uM after 24 hrs by spectrophotometrical analysis. It is filed as ADME, cell-based. The method, boiled down: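 HeLa cells (2.5 × 10^6/well) in DMEM with 10% FCS, preincubated 24 h at 37°C; photosensitizer added to 0.1 µM final (1% DMSO) for 24 h, two wells each. Cells washed twice with PBS, lysed in DMSO, Soret-band absorbance read against DMSO calibration; mean of three replicate experiments.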

A short description of data set [7]: Ratio of drug level in tumor to skin in iv dosed BDXI rat implanted with rat LSBD1 cells after 24 hrs. The settings on record: in vivo. It is filed as ADME, organism-based.
The nature of data set [8]: Photocytotoxicity against mouse B16-F1 cells assessed as cell survival preincubated for 24 hrs followed by irradiation at 16 J/cm2 measured at 24 hrs by WST-8 assay. It is filed as functional, cell-based. As to conditions: B16-F1, light or radiation study. The method, boiled down: as §2
Data set [9] concerns 4T1. Put plainly: Photocytotoxicity against mouse 4T1 cells assessed as cell survival preincubated for 24 hrs followed by irradiation at 16 J/cm2 measured at 24 hrs by WST-8 assay. The settings on record: 4T1, light or radiation study. It is filed as functional, cell-based. In outline: as §2
The nature of data set [10]: Photocytotoxicity against rat RGK1 cells assessed as cell survival preincubated for 24 hrs followed by irradiation at 16 J/cm2 measured at 24 hrs by WST-8 assay. It is filed as functional, cell-based. The settings on record: RGK1, light or radiation study. In outline:
as §2

Data set [11] can be described thus: Photocytotoxicity against human U87 cells assessed as cell survival preincubated for 24 hrs followed by irradiation at 16 J/cm2 measured at 24 hrs by WST-8 assay. It is filed as functional, cell-based, U-87MG ATCC. As to conditions: U-87 MG, light or radiation study. In outline:
as §2

Data set [12] concerns U-251. Put plainly: Photocytotoxicity against human U251 cells assessed as cell survival preincubated for 24 hrs followed by irradiation at 16 J/cm2 measured at 24 hrs by WST-8 assay. It is filed as functional, cell-based. As to conditions: U-251, light or radiation study. The method, boiled down: as §2
In data set [13] the test system is T98G. Put plainly: Photocytotoxicity against human T98G cells assessed as cell survival preincubated for 24 hrs followed by irradiation at 16 J/cm2 measured at 24 hrs by WST-8 assay. The settings on record: light or radiation study. It is filed as functional, cell-based. The method, boiled down: as §2

Regarding `CN1CC2C3=N/C(=C(/c4c(F)c(F)c(S[C@@H]5O[C@H](CO)[C@@H](O)[C@H](O)[C@H]5O)c(F)c4F)C4=N/C(=C(/c5c(F)c(F)c(S[C@@H]6O[C@H](CO)[C@@H](O)[C@H](O)[C@H]6O)c(F)c5F)c5ccc([nH]5)/C(c5c(F)c(F)c(S[C@@H]6O[C@H](CO)[C@@H](O)[C@H](O)[C@H]6O)c(F)c5F)=C5/C=CC(=N5)C3c3c(F)c(F)c(S[C@@H]5O[C@H](CO)[C@@H](O)[C@H](O)[C@H]5O)c(F)c3F)C=C4)C2C1` (stereo partly drawn), the Activity in data set [1] is 0.17; in data set [4], “Non-toxic”. For the same compound, the figures for the Ratio in [2] and in data set [3] were 1.7 and 1.1, respectively. The pEC50 in data set [5] was 7.30. Further, the Drug uptake entry in data set [6] is “Active”.

`Oc1cccc(-c2c3nc(c(-c4cccc(O)c4)c4ccc([nH]4)c(-c4cccc(O)c4)c4nc(c(-c5cccc(O)c5)c5ccc2[nH]5)CC4)C=C3)c1` [TEMOPORFIN]: the Ratio in data set [7] turned out to be 3.

In the case of `CC1=C(CCC(=O)O)c2cc3[nH]c(cc4nc(cc5[nH]c(cc1n2)c(C)c5C(C)O)C(C)=C4C(C)O)c(C)c3CCC(=O)O` (stereo not drawn) [HEMATOPORPHYRIN], the Ratio in data set [2] and in data set [3] was 1 each time.

`OC[C@H]1O[C@@H](Oc2ccc(/C3=C4\C=CC(=N4)C(c4ccc(O[C@@H]5O[C@H](CO)[C@@H](O)[C@H](O)[C@H]5O)cc4)C4=N/C(=C(/c5ccc(O[C@@H]6O[C@H](CO)[C@@H](O)[C@H](O)[C@H]6O)cc5)c5ccc([nH]5)/C(c5ccc(O[C@@H]6O[C@H](CO)[C@@H](O)[C@H](O)[C@H]6O)cc5)=C5/C=CC3=N5)C=C4)cc2)[C@H](O)[C@@H](O)[C@@H]1O` (stereo partly drawn): the pEC50 in data set [5] was 5.30.

`O=S(=O)(O)c1ccc(-c2c3nc(c(-c4ccc(S(=O)(=O)O)cc4)c4ccc([nH]4)c(-c4ccc(S(=O)(=O)O)cc4)c4nc(c(-c5ccc(S(=O)(=O)O)cc5)c5ccc2[nH]5)C=C4)C=C3)cc1`: in [1], the Activity is 0.72.

Take `OC[C@H]1O[C@@H](Sc2c(F)c(F)c(/C3=C4\C=CC(=N4)C(c4c(F)c(F)c(F)c(F)c4F)C4=N/C(=C(/c5c(F)c(F)c(S[C@@H]6O[C@H](CO)[C@@H](O)[C@H](O)[C@H]6O)c(F)c5F)c5ccc([nH]5)/C(c5c(F)c(F)c(F)c(F)c5F)=C5/C=CC3=N5)C=C4)c(F)c2F)[C@H](O)[C@@H](O)[C@@H]1O` (stereo partly drawn): the Activity in [1] is on record as 0.16; in data set [4] it was “Non-toxic”. The Ratio in data set [2] is given as 0.8; in data set [3], 7.7. Further, the pEC50 is 8.00 in data set [5]; 9.00 in data set [8]; 8.00 in [9]; 8.00 in [10]; 8.00 in [11]; 8.00 in data set [12]. Besides, in [13], the pEC50 was 8.00. In addition, the Drug uptake result in [6] is “Active”.
